This is an account of results in ChEMBL document CHEMBL1129933, “Tyrosine kinase inhibitors. 6. Structure-activity relationships among N- and 3-substituted 2,2'-diselenobis(1H-indoles) for inhibition of protein tyrosine kinases and comparative in vitro and in vivo studies against selected sulfur congeners” (J Med Chem, 1997).

For assay [1], the system named is A-431. Put plainly: In vivo activity against human A431 epidermoid xenograft, net cell kill at 0.5 mg/kg/day administered subcutaneously for 1-27 days. In kind it is functional. As to conditions: route subcutaneous. A digest of the protocol:
(§1)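 Nude mice (NCr nu/nu), 18-22 g, randomized, implanted sc in the right axilla with serially passaged A431 tumor fragments on day 0. Dosing was by ip bolus or continuous sc Alzet miniosmotic pump infusion, by average cage weight. Vehicle was distilled H2O or 10% DMA in 50 mM lactic acid buffer, pH 4.0, depending on compound. Net cell kill = net log reduction in tumor burden between first and last treatments.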

Assay [2] deals with C6. Put plainly: In vivo activity against C6 glioma xenograft, weight change after 1.8 mg/kg ip dose for 9 days. In kind it is functional. Particulars: route intraperitoneal. The method, boiled down: (§2)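 […] C6 glioma xenograft, serially passaged in NCr nu/nu nude mice, implanted sc as tumor fragments in the right axilla on day 0. Mice weighed 18-22 g and were randomized. Dosing was ip bolus on a d1-9 daily schedule in 10% DMA in 50 mM lactic acid buffer, pH 4.0, by average cage weight. Weight change is the maximum treatment-related weight loss in the growth delay assay.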

Assay [3] concerns the target T1, Platelet-derived growth factor receptor beta (Mus musculus, UniProt P05622). Nature of the assay: Inhibition of platelet-derived growth factor receptor (PDGFr) autophosphorylation. The assay is classed as functional. The method, boiled down:
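Swiss 3T3 fibroblasts were treated 2 h with a range of compound concentrations, then stimulated 5 min with growth factor. Receptor tyrosine phosphorylation was assessed by cell extraction and western blotting.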

The nature of assay [4]: Inhibition of protein synthesis. The assay is classed as functional. The method, boiled down: (§3)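 Log-phase cells were drug-treated for 2 h, then exposed for 2 h to 1 µM [methyl-3H]thymidine (DNA), [5-3H]uridine (RNA) or (S)-[4,5-3H]leucine (protein), each at 1 µCi/nmol. Cells were trypsinized into ice-cold 15% TCA, and precipitates were collected on glass-fibre filters, washed, and counted by scintillation.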

Assay [5] can be described thus: Inhibition of DNA synthesis. In kind it is functional. The method, boiled down: as §3
Assay [6] concerns C6. Nature of the assay: In vivo activity against C6 glioma xenograft, tumor growth delay (T-C, days) at 1.8 mg/kg ip dose for 9 days. Particulars: route intraperitoneal.
For assay [7], the system named is A-431. Put plainly: In vivo activity against human A431 epidermoid xenograft, weight change after 0.5 mg/kg/day sc dose for 9-15 days. The assay is classed as functional. As to conditions: route subcutaneous. The method, boiled down: (§4)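 Nude mice (NCr nu/nu, 18-22 g) bearing sc A431 fragments in the right axilla (day 0) received continuous sc infusion from an Alzet miniosmotic pump implanted under ketamine-xylazine. Pumps were removed or replaced under lidocaine-epinephrine for longer therapy, in 7-day and 27-day studies. Daily dose was the maximum deliverable without significant precipitation. Weight change was taken as the maximum treatment-related loss.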

Assay [8] has as its system C6. Put plainly: In vivo activity against C6 glioma xenograft, net cell kill at 1.8 mg/kg administered intraperitoneally for 9 days. The assay is classed as functional. As to conditions: route intraperitoneal. The method, boiled down: as §2
The nature of assay [9]: Inhibition of mouse Swiss 3T3 fibroblasts proliferation. In kind it is functional, cell-based. The method, boiled down: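 Swiss 3T3 mouse fibroblast growth assay. IC50 is the concentration reducing cell growth rate by 50%, as the mean of duplicates from at least two separate experiments.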
Assay [10] deals with T1, Platelet-derived growth factor receptor beta. Nature of the assay: Inhibition of Platelet-derived growth factor receptor beta (PDGFr). A digest of the protocol:
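Full-length mouse PDGF-β receptor was overexpressed in baculovirus-infected insect cells and assayed as cell lysates. Read-out was 32P-phosphate transfer from ATP into TCA-precipitable poly(Glu,Tyr) 4:1. IC50 values are means of duplicates from at least two separate experiments.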

The target in assay [11] is T2, Epidermal growth factor receptor (Homo sapiens, UniProt P00533). Nature of the assay: Inhibition of epidermal growth factor receptor (EGFr).
The subject of assay [12] is A-431. Put plainly: In vivo activity against human A431 epidermoid xenograft, net cell kill at 0.5 mg/kg/day administered subcutaneously for 9-15 days. In kind it is functional. As to conditions: route subcutaneous. A digest of the protocol: as §1
For assay [13], the target named is Fibroblast growth factor receptor (Mus musculus, UniProt P21803+Q03142+P16092+Q61851). Put plainly: Inhibition of fibroblast growth factor (bFGF)-mediated autophosphorylation of FGF-R in Swiss 3T3 mouse fibroblasts. In kind it is functional. The method, boiled down: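 Swiss 3T3 fibroblasts were treated 2 h with a range of compound concentrations, then stimulated for 5 min with growth factor (bFGF). Receptor tyrosine phosphorylation was read by extraction and western blotting.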

Assay [14] can be described thus: Inhibition of RNA synthesis. In kind it is functional. The method, boiled down:
as §3

A short description of assay [15]: Inhibition of Src tyrosine kinase. A digest of the protocol:
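v-src protein came from baculovirus-infected insect cells. Kinase activity was measured as 32P incorporation from ATP into TCA-precipitable random Glu/Tyr (4:1) copolymer. IC50 values are means of duplicates from at least two separate experiments.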

Assay [16] deals with A-431. Put plainly: In vivo activity against human A431 epidermoid xenograft, tumor growth delay (T-C, days) at 0.5 mg/kg/day administered subcutaneously for 1-27 days. As to conditions: route subcutaneous.
The target of assay [17] is Epidermal growth factor receptor (Mus musculus) (UniProt Q01279). Put plainly: Inhibition of epidermal growth factor receptor (EGFr) autophosphorylation.
For assay [18], the system named is A-431. Nature of the assay: In vivo activity against human A431 epidermoid xenograft, tumor growth delay (T-C) at 0.5 mg/kg/day administered subcutaneously for 9-15 days. As to conditions: route subcutaneous.
Assay [19] can be described thus: Inhibition of Src tyrosine kinase using peptide substrate. The method, boiled down:
(§5)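 v-src kinase inhibition kinetics were run with either ATP or the Glu/Tyr peptide polymer substrate varied. Ki (µM) was obtained by nonlinear regression using Cleland's equations. Inhibition type was assigned by comparing Ki values from slope and intercept determinations.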

In assay [20] the target is T2, Epidermal growth factor receptor. Put plainly: Inhibition of epidermal growth factor receptor (EGFr) using peptide substrate. A digest of the protocol:
(§6)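 EGFr came from membrane vesicles shed by human A431 carcinoma cells. Activity was measured as 32P-phosphate transfer from ATP into a TCA-precipitable glutamate/tyrosine (4:1) random copolymer. ATP or peptide polymer substrate was varied. Ki was obtained by nonlinear regression with Cleland's equations, comparing slope and intercept determinations to assign the inhibition type.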

For assay [21] the target is unchanged. Nature of the assay: Inhibition of epidermal growth factor receptor (EGFr) using ATP substrate. A digest of the protocol:
as §6

Assay [22] is described as follows: Inhibition of Src tyrosine kinase using ATP substrate. A digest of the protocol:
as §5

For assay [23], the system named is A-431. Put plainly: In vivo activity against human A431 epidermoid xenograft, weight change after 0.5 mg/kg/day sc dose for 1-27 days. The assay is classed as functional, organism-based. A digest of the protocol:
as §4

T1 sequence (P05622 whole entry): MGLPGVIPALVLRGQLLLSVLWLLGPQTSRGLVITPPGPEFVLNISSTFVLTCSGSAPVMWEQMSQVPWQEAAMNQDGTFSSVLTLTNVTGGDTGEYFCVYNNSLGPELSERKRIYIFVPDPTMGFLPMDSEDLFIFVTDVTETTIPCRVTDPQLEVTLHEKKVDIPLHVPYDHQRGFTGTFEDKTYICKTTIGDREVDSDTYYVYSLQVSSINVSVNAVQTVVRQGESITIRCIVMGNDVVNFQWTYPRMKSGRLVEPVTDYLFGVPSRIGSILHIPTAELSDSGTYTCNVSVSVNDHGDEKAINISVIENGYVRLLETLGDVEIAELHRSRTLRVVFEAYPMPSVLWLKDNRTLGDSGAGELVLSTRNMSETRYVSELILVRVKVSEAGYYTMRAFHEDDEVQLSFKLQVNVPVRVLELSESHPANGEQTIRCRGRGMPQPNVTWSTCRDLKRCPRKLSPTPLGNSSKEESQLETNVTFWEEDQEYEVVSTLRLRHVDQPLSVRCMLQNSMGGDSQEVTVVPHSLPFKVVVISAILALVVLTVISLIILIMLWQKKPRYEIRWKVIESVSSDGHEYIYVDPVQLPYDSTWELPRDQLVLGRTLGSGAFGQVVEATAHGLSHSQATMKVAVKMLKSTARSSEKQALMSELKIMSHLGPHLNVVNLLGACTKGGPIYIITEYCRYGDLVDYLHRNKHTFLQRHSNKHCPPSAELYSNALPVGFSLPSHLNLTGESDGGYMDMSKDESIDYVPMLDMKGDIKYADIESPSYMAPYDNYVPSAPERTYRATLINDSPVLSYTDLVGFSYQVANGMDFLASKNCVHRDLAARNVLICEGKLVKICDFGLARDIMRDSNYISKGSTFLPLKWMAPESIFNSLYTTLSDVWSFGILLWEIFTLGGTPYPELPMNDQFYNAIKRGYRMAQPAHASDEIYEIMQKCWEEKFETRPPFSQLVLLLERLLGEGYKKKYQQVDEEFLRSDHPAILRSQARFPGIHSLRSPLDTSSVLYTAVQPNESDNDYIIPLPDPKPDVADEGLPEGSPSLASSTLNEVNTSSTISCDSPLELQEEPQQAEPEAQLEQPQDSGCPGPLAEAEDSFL
T2 sequence (P00533 whole entry): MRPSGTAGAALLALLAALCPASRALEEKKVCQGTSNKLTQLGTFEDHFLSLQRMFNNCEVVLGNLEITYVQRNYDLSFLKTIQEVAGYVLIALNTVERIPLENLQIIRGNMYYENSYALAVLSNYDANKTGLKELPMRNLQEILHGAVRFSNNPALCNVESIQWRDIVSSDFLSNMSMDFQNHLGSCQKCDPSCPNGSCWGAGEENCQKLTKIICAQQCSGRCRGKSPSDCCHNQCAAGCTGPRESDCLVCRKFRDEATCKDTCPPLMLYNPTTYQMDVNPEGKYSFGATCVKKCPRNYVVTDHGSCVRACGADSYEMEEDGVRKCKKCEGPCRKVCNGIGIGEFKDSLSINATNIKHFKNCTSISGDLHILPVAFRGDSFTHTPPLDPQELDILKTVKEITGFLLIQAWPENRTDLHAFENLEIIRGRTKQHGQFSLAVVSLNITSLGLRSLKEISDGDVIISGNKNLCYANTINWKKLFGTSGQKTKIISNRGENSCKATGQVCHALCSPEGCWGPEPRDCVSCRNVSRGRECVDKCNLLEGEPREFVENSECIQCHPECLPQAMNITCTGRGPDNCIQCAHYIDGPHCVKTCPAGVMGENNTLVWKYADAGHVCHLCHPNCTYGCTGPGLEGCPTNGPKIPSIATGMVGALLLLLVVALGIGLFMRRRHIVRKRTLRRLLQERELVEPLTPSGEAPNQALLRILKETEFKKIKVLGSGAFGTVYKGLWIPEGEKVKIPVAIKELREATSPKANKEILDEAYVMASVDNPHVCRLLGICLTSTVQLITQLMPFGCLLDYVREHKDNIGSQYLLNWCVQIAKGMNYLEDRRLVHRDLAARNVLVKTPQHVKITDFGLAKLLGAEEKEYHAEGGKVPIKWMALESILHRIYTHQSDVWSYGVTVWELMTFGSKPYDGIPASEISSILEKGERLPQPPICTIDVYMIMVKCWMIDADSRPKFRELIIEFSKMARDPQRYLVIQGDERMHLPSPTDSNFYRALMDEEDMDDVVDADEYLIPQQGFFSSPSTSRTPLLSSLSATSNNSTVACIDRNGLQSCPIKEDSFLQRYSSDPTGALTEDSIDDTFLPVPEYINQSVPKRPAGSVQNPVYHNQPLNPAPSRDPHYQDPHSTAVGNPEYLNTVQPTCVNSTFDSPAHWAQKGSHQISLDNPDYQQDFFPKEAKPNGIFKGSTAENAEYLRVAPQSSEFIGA
Epidermal growth factor receptor (Mus musculus), sequence (Q01279 whole entry, looked up): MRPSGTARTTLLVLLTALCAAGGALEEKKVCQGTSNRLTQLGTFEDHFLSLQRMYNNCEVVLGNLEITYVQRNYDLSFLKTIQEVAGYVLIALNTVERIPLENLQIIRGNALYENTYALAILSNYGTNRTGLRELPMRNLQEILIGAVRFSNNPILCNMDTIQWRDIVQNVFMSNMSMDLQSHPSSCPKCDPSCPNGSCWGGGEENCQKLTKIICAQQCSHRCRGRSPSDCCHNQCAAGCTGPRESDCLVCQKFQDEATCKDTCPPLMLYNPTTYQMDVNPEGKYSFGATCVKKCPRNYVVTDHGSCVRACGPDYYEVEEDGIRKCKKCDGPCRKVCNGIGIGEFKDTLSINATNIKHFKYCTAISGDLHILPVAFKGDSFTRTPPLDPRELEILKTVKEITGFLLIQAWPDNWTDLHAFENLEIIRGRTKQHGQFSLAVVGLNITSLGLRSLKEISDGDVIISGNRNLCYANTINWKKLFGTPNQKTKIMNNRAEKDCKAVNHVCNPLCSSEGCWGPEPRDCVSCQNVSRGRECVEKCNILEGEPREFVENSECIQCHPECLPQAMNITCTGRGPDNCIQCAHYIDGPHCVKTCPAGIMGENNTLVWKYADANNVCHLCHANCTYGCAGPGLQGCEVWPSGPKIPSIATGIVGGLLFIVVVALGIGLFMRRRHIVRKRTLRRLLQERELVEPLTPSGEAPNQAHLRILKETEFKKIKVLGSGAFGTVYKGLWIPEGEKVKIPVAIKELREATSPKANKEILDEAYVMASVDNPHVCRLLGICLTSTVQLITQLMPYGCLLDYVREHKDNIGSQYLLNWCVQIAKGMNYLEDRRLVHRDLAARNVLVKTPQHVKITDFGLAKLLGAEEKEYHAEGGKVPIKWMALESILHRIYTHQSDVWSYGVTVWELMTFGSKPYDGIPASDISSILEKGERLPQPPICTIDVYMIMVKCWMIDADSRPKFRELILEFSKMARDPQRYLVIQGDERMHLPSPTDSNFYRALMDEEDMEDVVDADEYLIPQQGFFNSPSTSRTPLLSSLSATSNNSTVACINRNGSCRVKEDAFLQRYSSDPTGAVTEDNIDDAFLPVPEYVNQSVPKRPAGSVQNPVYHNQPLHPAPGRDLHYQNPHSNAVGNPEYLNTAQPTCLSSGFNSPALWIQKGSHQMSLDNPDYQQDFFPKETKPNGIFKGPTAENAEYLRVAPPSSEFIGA

With `N[C@H](Cc1c([Se][Se]c2[nH]c3ccccc3c2C[C@H](N)C(=O)NCc2ccccc2)[nH]c2ccccc12)C(=O)NCc1ccccc1` (stereo in doubt; 33) [listing 1 of 2 here], the Net cell kill in the assay with A-431 [1] was -0.4 log10; in the assay on C6 [8], -0.2 log10; in the assay on A-431 [12], -0.2 log10. The Weight change is recorded as -0.9 g in the assay on C6 [2] and -0.2 g in the assay with A-431 [7]. In addition, the IC50 in assay [3] worked out at 0.57 µM; in [4], 0.17 µM; in assay [5] it was 0.18 µM; in assay [9] (Mus musculus), 0.54 µM; in [10], 14.1 µM; in assay [11], 0.9 µM. For the same molecule, the IC50 in assay [13] worked out at 0.2 µM; in assay [14], 0.35 µM; in assay [15] it was 2 µM; in assay [17] it was 4.2 µM. In addition, the values for the T-C in the assay on C6 [6], with A-431 [16] and in the assay on A-431 [18] were 2 days, 10.8 days and 2.2 days, respectively.

With `O=C(NCc1ccccc1)[C@H](Cc1c([Se][Se]c2[nH]c3ccccc3c2C[C@@H](NC(=O)C(F)(F)F)C(=O)NCc2ccccc2)[nH]c2ccccc12)NC(=O)C(F)(F)F`, the IC50 in [10] is more than 50 µM; in [11], 7 µM; in [15], 6.2 µM.

As for `CNC(=O)c1c(SSc2c(C(=O)NC)c3ccccc3n2C)n(C)c2ccccc12`, the values for the IC50 in [10], in assay [11] and in [15] were 28.1 µM, 6.9 µM and 6.7 µM, respectively. The Ki in [19] was 1.4 µM; in assay [20] it was 3.9 µM; in assay [21], 2.3 µM; in assay [22], 8 µM.

Take `N[C@H](Cc1c([Se][Se]c2[nH]c3ccccc3c2C[C@H](N)C(=O)NCc2ccccc2)[nH]c2ccccc12)C(=O)NCc1ccccc1` (stereo in doubt; 34): the IC50 is 0.6 µM in assay [9], 25.5 µM in assay [10], 1.3 µM in [11] and 3.8 µM in assay [15]. In addition, the values for the Ki in [20] and in assay [21] were 5.6 µM and 2.7 µM, respectively.

For the molecule `CNC(=O)c1c([Se][Se]c2[nH]c3ccccc3c2C(=O)NC)[nH]c2ccccc12`, the IC50 was found to be 1 µM in assay [9] (Mus musculus), 8 µM in [10] and 2.8 µM in assay [15].

For `N[C@H](Cc1c([Se][Se]c2[nH]c3ccccc3c2C[C@H](N)C(=O)NCc2ccccc2)[nH]c2ccccc12)C(=O)NCc1ccccc1` (stereo in doubt; 33) [listing 2 of 2 here], the Weight change entry in the assay with A-431 [23] was “Weight gain”.

With `CCN(CC)CCn1c([Se][Se]c2c(C(=O)NC)c3ccccc3n2CCN(CC)CC)c(C(=O)NC)c2ccccc21`, the values for the IC50 in assay [10] and in [15] were 50 µM and 1.7 µM, respectively.

For the molecule `CNC(=O)c1c([Se][Se]c2c(C(=O)NC)c3ccccc3n2C)n(C)c2ccccc12`, the IC50 came to 5.5 µM in assay [9] (Mus musculus), 4.7 µM in assay [10], 6.1 µM in assay [11] and 0.4 µM in assay [15]. Also, the Ki amounted to 0.6 µM in assay [19], 3.9 µM in assay [20], 3.1 µM in [21] and 0.8 µM in assay [22].

With `O=C(NCc1ccccc1)[C@H](Cc1c([Se]c2[nH]c3ccccc3c2C[C@@H](NC(=O)C(F)(F)F)C(=O)NCc2ccccc2)[nH]c2ccccc12)NC(=O)C(F)(F)F`, the IC50 in assay [10], in [11] and in assay [15] was more than 50 µM in each case.

`CCN(CC)CCNC(=O)c1c([Se][Se]c2[nH]c3ccccc3c2C(=O)NCCN(CC)CC)[nH]c2ccccc12`: the IC50 in assay [9] (Mus musculus) turned out to be 8 µM; in [10], 12.8 µM; in assay [15], 3.6 µM.

In the case of `CCN(CC)CCNC(=O)c1c([Se][Se]c2c(C(=O)NCCN(CC)CC)c3ccccc3n2C)n(C)c2ccccc12`, the results for the IC50 in [9] (Mus musculus), in assay [10] and in assay [15] were 19.5 µM, 3.4 µM and 1.8 µM, respectively.

`Cn1c([Se][Se]c2c(C(=O)O)c3ccccc3n2C)c(C(=O)O)c2ccccc21`: the IC50 in assay [9] (Mus musculus) was 8 µM; in [10], 17.4 µM; in assay [15], 2.4 µM.

Turning to `Cn1c([Se][Se]c2c(C(=O)OC(C)(C)C)c3ccccc3n2C)c(C(=O)OC(C)(C)C)c2ccccc21`, the IC50 in [10] was more than 31 µM; in assay [11] it was more than 100 µM; in [15], 1.5 µM.
